What is called apparent Kd is a dissociation constant that holds for the conditions of the assay.

In data set [1] the test system is MS2 coat protein. Put plainly: apparent Kd, MS2 coat protein; higher = weaker binding; RNA-MaP array; tryptophan 2.4 mM where present. Conditions: designed as: OFF switch for tryptophan. Put shortly: (§1)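 Green signal was scaled to red-channel RNA signal and control-cluster median Fmax, and the apparent Kd was taken as the median of filtered per-cluster binding-curve fits. The binding series used SNAP-549-labelled MS2 coat protein from 0.7 or 1.5 nM, doubling to 3 µM, on designs transcribed by stalled E. coli RNA polymerase on Illumina sequencing-chip clusters. Each series ran without and then with constant ligand in 100 mM Tris-HCl pH 7.5, 80 mM KCl, 4 mM MgCl2, BSA, DTT, yeast tRNA and Tween-20.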

For data set [2], the system named is MS2 coat protein. Put plainly: apparent Kd, MS2 coat protein; higher = weaker binding; RNA-MaP array; theophylline 2 mM where present. In short, it runs like this:
as §1

Where [3] appears, read: designed as: OFF switch for theophylline, no ligand.
The mark [4] stands for this setting: ligand present: theophylline, designed as: OFF switch for theophylline.
Where [5] appears, read: designed as: ON switch for theophylline, no ligand.
Setting [6] is: ligand present: theophylline, designed as: ON switch for theophylline.

Take “GUUGUAUACUCGGCCGCCACUGAGAGAGUCAUGUAAACAUGAGGAUCACCCAUGUAAUAUAUAUACAGGACCGGGAGUAUGGUAA”: the “apparent Kd” value amounted to 0.015 µM in the data set on MS2 coat protein [1] (no ligand) and 0.0129 µM in the data set on MS2 coat protein [1] (ligand present: tryptophan).
For “AGCGAUAUGCAUGAUACCAGCUACAUGAGGAUCACCCAUGUGCGUCAGAAAUGACUGUGUAGCCCUUGGCAGCAUAGAGCAUGUA”, the results for the “apparent Kd” value in the data set on MS2 coat protein [2] (setting [3]) and in the data set on MS2 coat protein [2] (setting [4]) were 0.0374 µM and 0.0736 µM, respectively.
With “AGUGUUAUAACUGAUACCAGACUUUUGCUUAUACAUGAGGAUCACCCAUGUAAAAUGGUUGUCCCUUGGCAGCAGAAGUUACACA”, the “apparent Kd” value is 0.0691 µM with MS2 coat protein [2] (setting [5]) and 0.327 µM in the data set on MS2 coat protein [2] (setting [6]).
Take “ACCUCACUCUCUGAUACCAGCUAACAACAUGAGGAUCACCCAUGUCAGACUUGUAUUGAUAGCCCUUGGCAGCAGAGGUAACUGC”: the entries for the “apparent Kd” value in the data set with MS2 coat protein [2] (setting [3]) and in the data set with MS2 coat protein [2] (setting [4]) were 0.0162 µM and 0.0313 µM, respectively.
For “ACAUGAGGAUCACCCAUGUUCCUCAUUGAUACCAGUGAAUUUAGACGCCCUUGGCAGCGAGUUUUUUUAGAAGAAGUUUUUUUUU”, in that order: 0.782 µM and 1.07 µM.
On to “AGCGGAACGGAAGGGUCCCGAAAUUGUGAUACCAGCCUUGAAUCCGGCCCUUGGCAGCACAUGAGGAUCACCCAUGUACUGCGGU”, for which the “apparent Kd” value in the data set with MS2 coat protein [2] (setting [3]) was 0.013 µM; in the data set with MS2 coat protein [2] (setting [4]), 0.045 µM.
Regarding “UUAGAUAUGACAGAUACCAGCGUGUUGUAGAACAUGAGGAUCACCCAUGUAGUGAUCAAGCGCCCUUGGCAGCUGGUAUGUUUGG”, the results for the “apparent Kd” value in the data set with MS2 coat protein [2] (setting [5]) and with MS2 coat protein [2] (setting [6]) were 0.17 µM and 0.221 µM, respectively.
Consider “GAUGAACUAUUUGAUACCAGACCACAUGAGGAUCACCCAUGUGAGUUUCGUCCUUAGCCGGUCCCUUGGCAGCAAAUAGUUUAUC”, for which the “apparent Kd” value with MS2 coat protein [2] (setting [3]) is 0.0169 µM; in the data set with MS2 coat protein [2] (setting [4]), 0.0525 µM.
Regarding “UCGUGUAUAUCGGAUACCAGUGAAAACGAUACAUGAGGAUCACCCAUGUGAGUUGAUGUACACCCUUGGCAGCUGUAUAUAUCUA”, in the data set on MS2 coat protein [2] (setting [5]), the “apparent Kd” value turned out to be 0.0193 µM.
As for “UGUUUGGUGCGCGAGUGUUGGAUAAUUGAUACCAGUGUAGAAGUGCGCCCUUGGCAGCGAAUCCUAACAUGAGGAUCACCCAUGU”, the “apparent Kd” value in the data set with MS2 coat protein [2] (setting [5]) is 0.0461 µM; in the data set with MS2 coat protein [2] (setting [6]), 0.0578 µM.
As to “GGGUAAGAUCCGGAUACCAGCGAACAUGAGGAUCACCCAUGUGAAAUAAGAUAGAAUAAACGCCCUUGGCAGCCGAAAUAGAGUU”, the “apparent Kd” value in the data set on MS2 coat protein [2] (setting [5]) worked out at 0.0773 µM; in the data set with MS2 coat protein [2] (setting [6]) it was 0.0301 µM.
For “CAUGGGUGGGUGCUGCCACCCAUUGGUGAUACCAGCAUCGAAAGAUGCCCUUGGCAGCACCAACAUGAGGAUCACCCAUGUAAUA”, in that order: 0.118 µM and 0.32 µM.
On the same counts, the results for “AGCAUGUUAGCAGAUACCAGACGUUUUAUGAUCCAUGUAACAUGAGGAUCACCCAUGUAAGUCCCUUGGCAGCUGAAAUAAUGCA” are 0.155 µM and 0.301 µM.
Consider “GCAUGCGAUACCGAUACCAGCUACUCCAUGGCGCUCCACAUGAGGAUCACCCAUGUAAAUAGCCCUUGGCAGCGGUAUUGAGAUG”, for which the “apparent Kd” value with MS2 coat protein [2] (setting [3]) came out at 0.0227 µM; in the data set with MS2 coat protein [2] (setting [4]), 0.315 µM.
Regarding “AUAGUCUAGAGUGAUACCAGACUACAUGAGGAUCACCCAUGUAUCUUUUGGUUAUCAUGUGUCCCUUGGCAGCACGCAUGUAUAG”, the “apparent Kd” value was determined as 0.0101 µM in the data set on MS2 coat protein [2] (setting [3]) and 0.0245 µM in the data set with MS2 coat protein [2] (setting [4]).
On the same counts, the results for “UAUAUAUAUAUGGAUACCAGCAGAGAAAACGUUUAUCCUAACAUGAGGAUCACCCAUGUAUGCCCUUGGCAGCUGUGUAUAUAUA” are 0.0222 µM and 0.0267 µM.
Regarding “ACAUGAGGAUCACCCAUGUCUGCCACUGAUACCAGCGGAAGCCCACGCCCUUGGCAGCAGAACAUGAGGAUCACCCAUGUAGGCU”, the “apparent Kd” value with MS2 coat protein [2] (setting [5]) amounted to 0.232 µM; in the data set on MS2 coat protein [2] (setting [6]), 0.198 µM.
On to “AAUAACAUGAGGAUCACCCAUGUAAAAGAUACCAGAGUGAUGAUCCUCCCUUGGCAGCUUAAUAACGCUAUUGAUUACAAUAGCG”, for which the “apparent Kd” value amounted to 0.0464 µM with MS2 coat protein [2] (setting [5]) and 0.108 µM with MS2 coat protein [2] (setting [6]).
As for “ACAUGAGGAUCACCCAUGUCAAGGCACGAUACCAGCUGAUCCGGUGGCCCUUGGCAGCGUCACGUUUGGUCCCGCGGAUGACACG”, the “apparent Kd” value with MS2 coat protein [2] (setting [5]) came out at 0.0647 µM; in the data set on MS2 coat protein [2] (setting [6]), 0.108 µM.
Turning to “AGCGAGAUCCGUGAUACCAGCUACAUGAGGAUCACCCAUGUGAGCGCGAAAGUGCUGUGUAGCCCUUGGCAGCACAGUGGAUCUC”, the “apparent Kd” value was determined as 0.01 µM in the data set with MS2 coat protein [2] (setting [3]) and 0.0432 µM in the data set on MS2 coat protein [2] (setting [4]).
With “UUUGAUAUGACAGAUACCAGCGUGUUGUUGAACAUGAGGAUCACCCAUGUAGUGAUCAAGCGCCCUUGGCAGCUGGUGUGUUAGG”, the “apparent Kd” value came out at 0.125 µM in the data set with MS2 coat protein [2] (setting [5]) and 0.0827 µM in the data set on MS2 coat protein [2] (setting [6]).
“AUCGUACCUGAUGAUACCAGCAAGUGAUCAUAACAUGAGGAUCACCCAUGUAAUCAGUGAUGCCCUUGGCAGCAUAGUCGAUACA”: the “apparent Kd” value amounted to 0.164 µM in the data set with MS2 coat protein [2] (setting [5]) and 0.0998 µM with MS2 coat protein [2] (setting [6]).
“CAUACUUUAGUAUGUUAUGUGGACAGUGAUACCAGAUACGAAAGUAUCCCUUGGCAGCACAACAUGAGGAUCACCCAUGUAUUUU”: the “apparent Kd” value came out at 0.023 µM in the data set with MS2 coat protein [2] (setting [5]) and 0.0136 µM with MS2 coat protein [2] (setting [6]).
